These results are taken from paper PMC5333931 (ACS chemical neuroscience, 2016).

The target in assay [1] is T1, 5-HT2A receptors (Homo sapiens, UniProt P28223). Put plainly: [3H]ketanserin competition binding in HEK293 cell membrane preparations. The conditions noted are these: for fold lower binding affinity than risperidone (1): [3H]ketanserin, HEK293 membranes.
For assay [2], the target named is T1, 5-HT2A receptors. Format: cell-based. The conditions noted are these: 10 µM compound, 1 µM 5-HT, TEVC.
Assay [3] addresses T1, 5-HT2A receptors. Description: Intracellular Ca2+ release. It is filed as cell-based.
Assay [4] has as its target T1, 5-HT2A receptors. Put plainly: TEVC, compounds alone. Format: cell-based. An outline of the steps: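 Xenopus oocytes were injected with 2 ng 5-HT2A receptor plus 2 ng GIRK4* and held at 18 °C for 1–4 days. Basal GIRK4* current was taken per trace as the inward current difference with versus without 3 mM BaCl2. Read-out was current inhibition.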
The test system of assay [5] is 5-HT2 receptor. To be noted: 5-HT-induced inositol phosphate production; cited from earlier work.
Assay [6] deals with 5-HT2 receptor. To be noted: rats, drug discrimination; cited from earlier work.
Another assay deals with T2, GIRK4* channel (Homo sapiens, UniProt P48544, S143T).
T2 sequence (P48544 1-419 S143T): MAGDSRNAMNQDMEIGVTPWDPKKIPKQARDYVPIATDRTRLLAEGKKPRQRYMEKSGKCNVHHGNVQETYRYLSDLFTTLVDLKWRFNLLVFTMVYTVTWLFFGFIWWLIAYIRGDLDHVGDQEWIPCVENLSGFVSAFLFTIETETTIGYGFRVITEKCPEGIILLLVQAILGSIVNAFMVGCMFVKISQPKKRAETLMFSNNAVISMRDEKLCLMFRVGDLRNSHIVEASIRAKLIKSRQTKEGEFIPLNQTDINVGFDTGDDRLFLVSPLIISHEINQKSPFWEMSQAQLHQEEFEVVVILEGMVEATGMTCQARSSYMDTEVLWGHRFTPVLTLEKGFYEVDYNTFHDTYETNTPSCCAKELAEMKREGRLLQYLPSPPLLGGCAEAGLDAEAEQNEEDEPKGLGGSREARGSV
Description: TEVC, oocytes expressing GIRK4* alone versus GIRK4* and 5-HT2A receptors. It is filed as cell-based. The conditions noted are these: 50 µM or higher; suggests direct inhibition of GIRK4* channel.

T1 sequence (P28223 whole entry): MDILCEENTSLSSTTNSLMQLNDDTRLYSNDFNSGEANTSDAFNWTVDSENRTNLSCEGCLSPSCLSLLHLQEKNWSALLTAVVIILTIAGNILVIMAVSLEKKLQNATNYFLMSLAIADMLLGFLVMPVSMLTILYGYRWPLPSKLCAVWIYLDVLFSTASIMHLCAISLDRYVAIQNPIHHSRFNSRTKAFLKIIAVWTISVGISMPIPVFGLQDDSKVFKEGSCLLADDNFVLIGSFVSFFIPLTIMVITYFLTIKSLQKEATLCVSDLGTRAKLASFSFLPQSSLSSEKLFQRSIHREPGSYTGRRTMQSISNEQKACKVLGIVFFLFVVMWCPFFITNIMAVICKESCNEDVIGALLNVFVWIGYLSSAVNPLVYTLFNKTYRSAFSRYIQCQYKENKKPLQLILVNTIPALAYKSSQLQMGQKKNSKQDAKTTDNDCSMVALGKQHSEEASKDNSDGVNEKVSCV

On to `Fc1ccc2c(C3CCNCC3)noc2c1` [compound 5, 6-fluoro-3-(piperidin-4-yl)benzisoxazole], for which, on 5-HT2A receptors [1], the “fold lower binding affinity than risperidone (1)” value worked out at 13.5 fold. For the same compound, the “antagonism of 5-HT responses at highest concentration tested” value (shortened to “antagonism of 5-HT responses”) on 5-HT2A receptors [2] is “significant inhibition”. For the same compound, on 5-HT2A receptors [3], the midpoint of inhibition, the IC50, lay at 20.1 ± 2.24 µM. The “agonism of compound alone” value at 5-HT2A receptors [4] (concentrations tested up to 50 µM) is recorded as “did not exhibit significant agonism”. Also, the “antagonist action in vitro” value in the assay with 5-HT2 receptor [5] is on record as “potent 5-HT2 receptor antagonist”. Also, in the assay on 5-HT2 receptor [6], the “antagonist action in vivo” value was “potent 5-HT2 receptor antagonist”.

`Cl.O=C(CCCN1CCC(c2noc3cc(F)ccc23)CC1)N1CCCCC1` [compound 2, 4-(4-(6-Fluorobenzisoxazol-3-yl)piperidin-1-yl)-1-(piperidin-1-yl)butan-1-one Hydrochloride] registered an inhibition constant (Ki) on 5-HT2A receptors [1] of 0.0398 µM. Further, the IC50 against 5-HT2A receptors [3] came to 16.7 ± 1.39 µM. The “current inhibition in oocytes expressing GIRK4* alone versus GIRK4* and 5-HT2A receptors” value at GIRK4* channel is “no significant differences”.

Consider `CN1CCC(c2noc3cc(F)ccc23)CC1.Cl` [compound 4, 6-Fluoro-3-(1-methylpiperidin-4-yl)benzisoxazole Hydrochloride], for which, at 5-HT2A receptors [1], the “binding affinity relative to risperidone” value is “half that of risperidone” and the “fold lower binding affinity than risperidone (1)” value is recorded as 2- to 8 fold. Also, on 5-HT2A receptors [2], the “antagonism of 5-HT responses” value is “significant inhibition”. The compound also yielded a concentration for half-maximal inhibition (IC50) against 5-HT2A receptors [3] of 7.4 ± 1.45 µM.

`Cl.Fc1ccc2c(C3CCN(CCCCN4CCCCC4)CC3)noc2c1` [compound 3]: on 5-HT2A receptors [2], the “antagonism of 5-HT responses” value was “no significant effects”. The “concentration yielding significant current inhibition by compound alone” value at 5-HT2A receptors [4] (oocytes, no 5-HT) is not below 5 µM. Moreover, the “current inhibition in oocytes expressing GIRK4* alone versus GIRK4* and 5-HT2A receptors” value on GIRK4* channel was “no significant differences”.

What is called IC50 is the concentration that gives 50% inhibition. Low readings indicate inhibition by little substance, high ones a need for much substance. The term Ki denotes a dissociation constant, usually derived from enzyme kinetics or from competition with a known ligand. Higher therefore signals a looser hold on the target.
